Measured values collected from several papers.
Target: Serine/threonine-protein kinase NLK (NLK, Homo sapiens, UniProt Q9UBE8)
One construct used (Q9UBE8 1-527): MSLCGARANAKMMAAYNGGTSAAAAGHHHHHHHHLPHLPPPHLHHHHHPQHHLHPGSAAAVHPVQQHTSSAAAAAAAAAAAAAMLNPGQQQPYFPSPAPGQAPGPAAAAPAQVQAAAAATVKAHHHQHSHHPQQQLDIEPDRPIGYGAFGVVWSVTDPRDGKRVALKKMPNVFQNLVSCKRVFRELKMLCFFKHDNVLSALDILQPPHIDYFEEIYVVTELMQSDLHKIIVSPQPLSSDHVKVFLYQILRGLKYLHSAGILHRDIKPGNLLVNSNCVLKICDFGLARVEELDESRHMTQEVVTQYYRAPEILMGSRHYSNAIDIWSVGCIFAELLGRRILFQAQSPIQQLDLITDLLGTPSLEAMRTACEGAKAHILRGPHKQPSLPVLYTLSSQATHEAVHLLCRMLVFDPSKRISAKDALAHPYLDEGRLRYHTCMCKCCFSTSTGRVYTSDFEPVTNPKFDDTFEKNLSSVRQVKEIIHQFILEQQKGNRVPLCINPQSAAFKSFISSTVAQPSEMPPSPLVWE

SMILES | effect on | mode | technique | concentration | measurement | value
COc1cc(Nc2ncc(F)c(Nc3ccc4c(n3)NC(=O)C(C)(C)O4)n2)cc(OC)c1OC | binding | – | – | 10 µM | inhibition | 0%
Cn1cncc1[C@@](O)(COc1ccc(C#N)cc1-c1ccc(OC(F)(F)F)cc1)c1ccc(C#N)cc1 | cell-free assay | – | competition with immobilised ligand | 1 µM | remaining binding | 100%
Cc1nn(C)cc1-c1nc2c(N3CCN(Cc4ccc(Cl)cc4)CC3)c(Cl)cnc2[nH]1 | binding | – | competition with immobilised ligand | 1 µM | remaining binding | 72%
Cn1cc(-c2cccc(N3CCc4c(sc5c4CC(C)(C)C5)C3=O)c2CO)cc(Nc2ccncn2)c1=O | enzyme activity | inhibitor | – | 1 µM | inhibition | -10%
N#CC1(c2ccccn2)CCN(Cc2cc(C(=O)O)c(=O)n3ccccc23)CC1 | cell-free assay | – | competition with immobilised ligand | 1 µM | remaining binding | 100%
O=c1[nH]c2ccccc2n1C1CCN(Cc2ccc(-c3[nH]c4cc5ncnc5cc4nc3-c3ccccc3)cc2)CC1 | cell-free assay | – | – | 0.5 µM | remaining signal | 104%
COc1ncccc1-c1cnn2ccc(N3CCN(C(=O)OC(C)C)CC3)nc12 | binding | – | competition with immobilised ligand | 1 µM | remaining binding | 100%
Nc1ncc(-c2nc(N3CCOCC3)nc(N3CCOCC3)n2)c(C(F)F)n1 | binding | – | competition with immobilised ligand | 10 µM | remaining binding | 88%
Cn1cc(-c2cc(F)cc(N3CCn4c(cc5c4CCCC5)C3=O)c2CO)cc(Nc2ccc(N3CCN(C4COC4)CC3)cn2)c1=O | enzyme activity | inhibitor | – | 0.1 µM | inhibition | -4%
